# Test results taken from the RNAGym collection of RNA variant scans (doi:10.1002/anie.201605470).
# B1: Osa-1-4 twister ribozyme (parent)
# chain: CCGCCUAACACUGCCAAUGCCGGUCCCAAGCCCGGAUAAAAGUGGAGGGGGCGG
# Variants of: B1
# Test: self-cleavage, relative activity (ratio to wild type); higher = more cleavage; co-transcriptional
# Summary of the method: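 For each read, cleavage status was taken from whether upstream sequence was present. The reads came from an Oryza sativa twister ribozyme of 54 nucleotides, whose DNA template was synthesised with 97 % wild-type base and 1 % of each other base at the 48 positions downstream of the cleavage site. The template was transcribed in vitro at 37 °C for 2 h with co-transcriptional self-cleavage, and the RNA was reverse-transcribed using a template-switching oligonucleotide, PCR-amplified and deep-sequenced. Relative activity is the fraction cleaved normalised to wild type.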
row,Variant,self-cleavage
1,CCGCCUAACAUUGCCAAUGCCGGUCCCAAGCCCGGAUUAAAGUGGAGGGGGCGG [A38U C11U],0.97
2,CCGCCUAACACUGACAAUGCCGGUCCCAAGCCCGGAUUAAAGUGGAGGGGGCGG [A38U C14A],0.07
3,CCGCCUAACACUGGCAAUGCCGGUCCCAAGCCCGGAUUAAAGUGGAGGGGGCGG [A38U C14G],0.11
4,CCGCCUAACACUGUCAAUGCCGGUCCCAAGCCCGGAUUAAAGUGGAGGGGGCGG [A38U C14U],0.22
5,CCGCCUAACACUGCAAAUGCCGGUCCCAAGCCCGGAUUAAAGUGGAGGGGGCGG [A38U C15A],0.23
6,CCGCCUAACACUGCGAAUGCCGGUCCCAAGCCCGGAUUAAAGUGGAGGGGGCGG [A38U C15G],0.25
7,CCGCCUAACACUGCUAAUGCCGGUCCCAAGCCCGGAUUAAAGUGGAGGGGGCGG [A38U C15U],0.21
8,CCGCCUAACACUGCCAAUGACGGUCCCAAGCCCGGAUUAAAGUGGAGGGGGCGG [A38U C20A],0.82
9,CCGCCUAACACUGCCAAUGGCGGUCCCAAGCCCGGAUUAAAGUGGAGGGGGCGG [A38U C20G],0.15
10,CCGCCUAACACUGCCAAUGUCGGUCCCAAGCCCGGAUUAAAGUGGAGGGGGCGG [A38U C20U],0.98
11,CCGCCUAACACUGCCAAUGCAGGUCCCAAGCCCGGAUUAAAGUGGAGGGGGCGG [A38U C21A],0.53
12,CCGCCUAACACUGCCAAUGCGGGUCCCAAGCCCGGAUUAAAGUGGAGGGGGCGG [A38U C21G],0.06
13,CCGCCUAACACUGCCAAUGCUGGUCCCAAGCCCGGAUUAAAGUGGAGGGGGCGG [A38U C21U],0.99
14,CCGCCUAACACUGCCAAUGCCGGUACCAAGCCCGGAUUAAAGUGGAGGGGGCGG [A38U C25A],0.07
15,CCGCCUAACACUGCCAAUGCCGGUGCCAAGCCCGGAUUAAAGUGGAGGGGGCGG [A38U C25G],0.09
16,CCGCCUAACACUGCCAAUGCCGGUUCCAAGCCCGGAUUAAAGUGGAGGGGGCGG [A38U C25U],0.9
17,CCGCCUAACACUGCCAAUGCCGGUCACAAGCCCGGAUUAAAGUGGAGGGGGCGG [A38U C26A],0.04
18,CCGCCUAACACUGCCAAUGCCGGUCGCAAGCCCGGAUUAAAGUGGAGGGGGCGG [A38U C26G],0.09
19,CCGCCUAACACUGCCAAUGCCGGUCUCAAGCCCGGAUUAAAGUGGAGGGGGCGG [A38U C26U],0.92
20,CCGCCUAACACUGCCAAUGCCGGUCCAAAGCCCGGAUUAAAGUGGAGGGGGCGG [A38U C27A],0.14
21,CCGCCUAACACUGCCAAUGCCGGUCCGAAGCCCGGAUUAAAGUGGAGGGGGCGG [A38U C27G],0.08
22,CCGCCUAACACUGCCAAUGCCGGUCCUAAGCCCGGAUUAAAGUGGAGGGGGCGG [A38U C27U],0.15
23,CCGCCUAACACUGCCAAUGCCGGUCCCAAGACCGGAUUAAAGUGGAGGGGGCGG [A38U C31A],0.03
24,CCGCCUAACACUGCCAAUGCCGGUCCCAAGGCCGGAUUAAAGUGGAGGGGGCGG [A38U C31G],0.08

row,Variant,self-cleavage
1,CCGCCUAACACUGCCAAUGCCGGUCCCAAGUCCGGAUUAAAGUGGAGGGGGCGG [A38U C31U],0.75
2,CCGCCUAACACUGCCAAUGCCGGUCCCAAGCACGGAUUAAAGUGGAGGGGGCGG [A38U C32A],0.08
3,CCGCCUAACACUGCCAAUGCCGGUCCCAAGCGCGGAUUAAAGUGGAGGGGGCGG [A38U C32G],0.12
4,CCGCCUAACACUGCCAAUGCCGGUCCCAAGCUCGGAUUAAAGUGGAGGGGGCGG [A38U C32U],0.11
5,CCGCCUAACACUGCCAAUGCCGGUCCCAAGCCAGGAUUAAAGUGGAGGGGGCGG [A38U C33A],0.1
6,CCGCCUAACACUGCCAAUGCCGGUCCCAAGCCGGGAUUAAAGUGGAGGGGGCGG [A38U C33G],0.05
7,CCGCCUAACACUGCCAAUGCCGGUCCCAAGCCUGGAUUAAAGUGGAGGGGGCGG [A38U C33U],0.79
8,CCGCCUAACACUGCCAAUGCCGGUCCCAAGCCCGGAUUAAAGUGGAGGGGGAGG [A38U C52A],1
9,CCGCCUAACACUGCCAAUGCCGGUCCCAAGCCCGGAUUAAAGUGGAGGGGGGGG [A38U C52G],0.98
10,CCGCCUAACACUGCCAAUGCCGGUCCCAAGCCCGGAUUAAAGUGGAGGGGGUGG [A38U C52U],1.01
11,CCGCCUAACACUACCAAUGCCGGUCCCAAGCCCGGAUUAAAGUGGAGGGGGCGG [A38U G13A],0.11
12,CCGCCUAACACUCCCAAUGCCGGUCCCAAGCCCGGAUUAAAGUGGAGGGGGCGG [A38U G13C],0.03
13,CCGCCUAACACUUCCAAUGCCGGUCCCAAGCCCGGAUUAAAGUGGAGGGGGCGG [A38U G13U],0.03
14,CCGCCUAACACUGCCAAUACCGGUCCCAAGCCCGGAUUAAAGUGGAGGGGGCGG [A38U G19A],0.57
15,CCGCCUAACACUGCCAAUCCCGGUCCCAAGCCCGGAUUAAAGUGGAGGGGGCGG [A38U G19C],0.04
16,CCGCCUAACACUGCCAAUUCCGGUCCCAAGCCCGGAUUAAAGUGGAGGGGGCGG [A38U G19U],0.22
17,CCGCCUAACACUGCCAAUGCCAGUCCCAAGCCCGGAUUAAAGUGGAGGGGGCGG [A38U G22A],1
18,CCGCCUAACACUGCCAAUGCCCGUCCCAAGCCCGGAUUAAAGUGGAGGGGGCGG [A38U G22C],0.08
19,CCGCCUAACACUGCCAAUGCCUGUCCCAAGCCCGGAUUAAAGUGGAGGGGGCGG [A38U G22U],0.89
20,CCGCCUAACACUGCCAAUGCCGAUCCCAAGCCCGGAUUAAAGUGGAGGGGGCGG [A38U G23A],0.33
21,CCGCCUAACACUGCCAAUGCCGCUCCCAAGCCCGGAUUAAAGUGGAGGGGGCGG [A38U G23C],0.07
22,CCGCCUAACACUGCCAAUGCCGUUCCCAAGCCCGGAUUAAAGUGGAGGGGGCGG [A38U G23U],0.07
23,CCGCCUAACACUGCCAAUGCCGGUCCCAAACCCGGAUUAAAGUGGAGGGGGCGG [A38U G30A],0.04
24,CCGCCUAACACUGCCAAUGCCGGUCCCAACCCCGGAUUAAAGUGGAGGGGGCGG [A38U G30C],0.04
